# Screening results (PubChem)
# In the library only some 4.1% were active in any assay of this set; here they are far more common.
# ROMK mod – modulates human ROMK potassium channel activity; P48048; Tet-inducible ROMK, thallium flux fluorescence; actives lie on both sides; B-score at 10 µM; 130,000 tested, 2% active;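 active = signal ratio slope over the read window, or its plate-corrected B-score, at least 3 SD from the plate mean, either direction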;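 note: B-score of the F/F0 ratio slope over 7 to 12 s after thallium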
# Cl transport mod – modulates chloride dependent transport by human KCC2 | B-score of Tl+ flux slope (higher = more flux/activation; lower = inhibition) at 10 µM | KCC2 cells, thallium flux FluoZin-2 fluorescence | 190,000 tested, 2.2% active;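 active = thallium flux slope and its plate-corrected score both differing from the plate sample mean at a set confidence after two filtering rounds, in either direction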;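 note: slope of fluorescence scaled to starting intensity during 10 to 20 s after thallium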
# Target sequence (Q9H2X9 whole entry, looked up): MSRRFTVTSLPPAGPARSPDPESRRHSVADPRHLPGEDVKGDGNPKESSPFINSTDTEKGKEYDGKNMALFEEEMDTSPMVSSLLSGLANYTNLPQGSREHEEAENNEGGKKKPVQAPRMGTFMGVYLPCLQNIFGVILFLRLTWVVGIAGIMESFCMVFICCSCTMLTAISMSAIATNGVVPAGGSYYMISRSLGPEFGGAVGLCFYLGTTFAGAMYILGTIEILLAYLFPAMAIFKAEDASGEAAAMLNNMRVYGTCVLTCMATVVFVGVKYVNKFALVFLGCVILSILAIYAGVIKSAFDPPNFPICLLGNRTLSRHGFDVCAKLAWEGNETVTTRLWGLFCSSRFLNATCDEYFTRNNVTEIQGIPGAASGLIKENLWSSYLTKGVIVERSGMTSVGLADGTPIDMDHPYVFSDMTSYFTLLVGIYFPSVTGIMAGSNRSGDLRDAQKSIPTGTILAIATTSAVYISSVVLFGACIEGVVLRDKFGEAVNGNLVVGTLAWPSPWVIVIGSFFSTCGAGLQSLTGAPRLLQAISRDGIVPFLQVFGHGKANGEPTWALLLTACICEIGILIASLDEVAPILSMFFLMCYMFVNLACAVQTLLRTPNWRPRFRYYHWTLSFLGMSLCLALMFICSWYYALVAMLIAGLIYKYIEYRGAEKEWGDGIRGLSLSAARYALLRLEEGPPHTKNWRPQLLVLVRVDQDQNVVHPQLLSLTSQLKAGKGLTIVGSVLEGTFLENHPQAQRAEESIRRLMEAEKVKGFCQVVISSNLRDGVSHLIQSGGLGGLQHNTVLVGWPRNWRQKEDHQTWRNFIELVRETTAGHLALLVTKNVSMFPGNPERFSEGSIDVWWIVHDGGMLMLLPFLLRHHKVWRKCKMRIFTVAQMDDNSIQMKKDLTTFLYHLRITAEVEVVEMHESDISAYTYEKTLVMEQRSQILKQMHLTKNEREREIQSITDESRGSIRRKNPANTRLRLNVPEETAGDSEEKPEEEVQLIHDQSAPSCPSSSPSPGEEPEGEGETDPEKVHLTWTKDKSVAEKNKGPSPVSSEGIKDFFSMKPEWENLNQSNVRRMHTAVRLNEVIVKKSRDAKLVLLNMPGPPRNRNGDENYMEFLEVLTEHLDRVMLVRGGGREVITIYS
# Redox H2O2 prof – compounds producing H2O2 with reducing agent – biochemical, NIH compound library profiling, artefact control for MLSCN library redox annotation, primary screen. activation, % at 10 µM. 200,000 tested, 0.03% active. AID 878. DTT-dependent redox cycling H2O2, phenol red/HRP absorbance; 100% = 100 µM peroxide control, 0% = buffer;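 active = activation of at least 50% relative to the plate's high and low controls in the primary single-dose screen; inactive = activation below 50%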;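 note: compound incubated with DTT at 0.8 mM final as the reducing agent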
# Autophagy HCS – alters autophagy in cells. AID 463193. calls only at 10 µM (by protocol). 190,000 tested, 0.98% active. MEF GFP-LC3 puncta imaging; test concentration mostly 10 µM;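 active = percentage of spot-positive cells more than 3 SD above its plate mean, without a fluorescence outlier flag or 80% toxicity; inconclusive = no clear call, values can overlap the other calls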;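 note: spot-positive cell cutoff set from DMSO-treated cells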
# Dynein transport – blocks dynein driven cargo transport along microtubules. 3617.4 mouse cells, GR-EGFP nuclear translocation imaging; test concentration mostly 20 µM; stimulated with dexamethasone, 1 µM; hits give low values. z-score, hits read low. 220,000 tested, 0.47% active. AID 1381;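 active = plate z-score of nuclear minus cytoplasmic receptor signal below a set negative limit, without overly bright fluorescence or cell loss, cut at about -3.5 in these data, passing the limit was not always enough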;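 note: z-score of nuclear minus cytoplasmic ring GR-EGFP intensity difference per well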
#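 Also added: dexamethasone, 1.0 µM final. Medium: tet-free, stripped-serum medium. Detection: fixed, Hoechst-stained cells imaged at 10x for EGFP. Read-out: nuclear-to-cytoplasmic GR-EGFP distribution per well. Times: induction 48 h, compound 1 h, agonist 30 min.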
# ROMK retest – human ROMK channel modulation, retest confirmation; shares compounds with ROMK mod; ROMK thallium flux, fluorescence ratio; hits give low values; normalized thallium flux (F/F0 slope) at 10 µM; 3,000 tested, 54% active;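 active = Flux at 10 µM at least 3 SD below or above vehicle control mean in one or both replicates; inconclusive = no clear call, values can overlap the other calls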
# Starred values were filed as active, the others as inactive; i = inactive; ? = inconclusive; nt = no result shown; + = active, no number.
SMILES,ROMK mod,Cl transport mod,Redox H2O2 prof,Autophagy HCS,Dynein transport,ROMK retest
O=C(COc1ccc(F)cc1)Nc1ccc(-n2cnnn2)cc1,nt,nt,0,i,-1.1,nt
COc1ccccc1N(CC(=O)N(CC(C)C)CC(C)C)S(=O)(=O)c1cccs1,-4.1*,-1.2,-2,i,-0.41,0.067*
COc1ccccc1Nc1ncnc2nc[nH]c12,4*,0.14,0,i,0.18,0.084
N#CC(C#N)=C1C=CC=CN1/C(=C\c1ccccc1Cl)C(=O)c1ccccc1,-5.6*,-2.3,0,i,-4.1*,0.041*
N=C1/C(=C\c2coc3ccccc3c2=O)C(=O)N=C2SC=CN12,nt,nt,nt,nt,-0.73,0.038*
C=CCn1c(SCc2ccc(F)cc2)nnc1-c1sc2nc(C)cc(C)c2c1N,nt,-1.8,nt,nt,-0.94,nt
CCOc1ccc(S(=O)(=O)Nc2nc3ccccc3nc2-n2ccc(=NC(=O)c3cccs3)cc2)cc1,-2.6*,1.9,-1,i,0.73,0.059*
CC(C)c1ccc(-n2c(-c3ccccc3)c[n+]3c2CCc2ccccc2-3)cc1,-6*,-0.93,-1,+,0.31,0.041*
CN(C)c1ccc2c(c1)OC(N)=C(C#N)C2c1cccc(F)c1 (stereo unspecified),nt,-1.2,-2,i,0.003,0.064*
COc1ccc(C(=O)CCC(=O)O)c(C)c1,4.3*,nt,0,i,-0.77,0.083
O=C(c1cc(Sc2cccc(Cl)c2)nc2ccccc12)N1CCN(c2ccccn2)CC1,-0.82,0.11,0,i,-0.53,0.078
COc1cc(C)ccc1S(=O)(=O)N1CCN(C23CC4CC(CC(C4)C2)C3)CC1,-2.9*,nt,0,i,-0.33,0.062*
COCCCN=C1NN=C(c2cc(C)n(Cc3ccco3)c2C)CS1,1.3*,-0.3,0,i,1.3,0.074
O=C(O)c1ccccc1-c1nc2cc(Cl)ccc2c(=O)n1O,-3.2*,0.58,0,i,-0.33,0.068*
O=C(NCCSCc1ccc(Cl)cc1)c1cccs1,nt,-2.1,nt,nt,-0.49,nt
O=C(c1cnn2c(C(F)F)cc(-c3ccccc3)nc12)N1CCc2ccccc21,0.81,-0.23,0,i,-0.055,nt
COc1ccccc1/C=C/C1(C(=O)NC2CCCC2)CC(=O)N1c1ccc(C)cc1 (stereo unspecified),-5*,0.49,0,i,1.4,0.062*
COC(=O)NNC(=O)C12CC3CC(CC(C3)C1)C2,nt,2,0,i,-0.41,nt
CCOc1cc(Br)c(/C=C2/C(=O)N(C)C(=S)N2CC(=O)OC)cc1OC,-2.6*,-0.019,0,i,1,0.075
COc1ccc2occ(C(=O)c3coc4ccc(O)c(CN(C)C)c34)c2c1,nt,-3,0,i,-0.96,0.061*
CCOc1ccc(N(CC(=O)N2CCN(c3ccccc3)CC2)S(=O)(=O)c2c(C)noc2C)cc1,nt,nt,-1,i,0.009,0.073
Oc1ccc(Br)cc1C=Nc1cccn2cc(-c3ccccc3)nc12,-11*,-0.75,-1,i,-0.29,?
CCOC(=O)CN(C(=O)CNC(=O)c1cccs1)C(C(=O)NC1CCCCC1)c1cccs1 (stereo unspecified),nt,0.86,0,i,-0.75,0.075
CC1=NN(c2nc(-c3ccc(C)cc3)cs2)C(=O)C1N=Nc1ccc(C(N)=O)cc1 (stereo unspecified),0.1,-1.4,0,i,-0.5,0.077
Cc1cccc(-c2n[nH]c(=S)n2Cc2ccccc2)c1,0.027,2.3,0,i,-0.58,nt
SMILES,ROMK mod,Cl transport mod,Redox H2O2 prof,Autophagy HCS,Dynein transport,ROMK retest
Cn1cccc1/C=C1\CC(C(C)(C)C)C/C(=C\c2cccn2C)C1=O (stereo unspecified),-3.6*,i,2,+,-0.82,0.04*
COc1ccc(N(CC(=O)Nc2ccccc2C(N)=O)S(=O)(=O)c2ccc(C)c([N+](=O)[O-])c2)cc1,0.31,0.12,0,i,-0.15,0.067*
CC1=Nc2ccccc2/C1=C\c1sc(Nc2ccc(C)cc2)nc1O,2*,-1,0,i,1.7,0.095
CCOC(=O)Cn1nc(Cc2ccccc2)c2ccccc2c1=O,nt,-0.02,2,i,1,nt
COc1cc(CNCCN2CCOCC2)ccc1OCc1ccc(Cl)cc1Cl,nt,0.083,-3,i,0.73,0.055*
CCOC(=O)C(C)CC(C)C(=O)N1CCOCCN(C(=O)C(C)CC(C)C(=O)OCC)CCOCC1 (stereo unspecified),nt,0.31,2,i,-0.096,0.091
COc1ccccc1NC(=O)CN(Cc1ccco1)C(=O)c1cc2ccccc2o1,-1.4,-2,0,i,1.5,nt
Cc1ccc(S(=O)(=O)Nc2cc(NC(=O)CN3CCOCC3)ccc2Cl)cc1,nt,0.052,2,i,0.41,0.088
COc1ccc(C2=NN(CCC(=O)NCc3cccs3)C(=O)CC2)cc1,nt,-0.69,0,i,1.2,nt
CCC(C)NC(=S)N(CCc1ccccc1)Cc1cc2cc(OC)c(OC)cc2[nH]c1=O (stereo unspecified),-2.1,-0.82,0,i,-0.46,nt
O=C(/C=C/c1ccc(Br)cc1)c1ccco1,-5.4*,-0.29,1,i,-2,?
CN(Cc1ccon1)Cc1cn(C)nc1-c1cccc(Cl)c1,nt,0.43,-1,i,0.0085,nt
CC(C)CC1(C)N=C(c2ccccc2)C(=S)N1 (stereo unspecified),-3.2*,1.5,0,i,-0.62,0.057*
Fc1ccc2[nH]c3c(N4CCN(c5ccccc5)CC4)ncnc3c2c1,-0.48,0.095,0,i,0.08,0.076
Cc1oc(-c2cccc(Cl)c2)nc1CN1CCCC(C(=O)NCc2ccco2)C1 (stereo unspecified),-1.5,nt,-5,i,-0.38,nt
COc1ccc(CC(=O)NNc2ncnc3c2cnn3Cc2ccccc2)cc1OC,nt,0.58,nt,nt,0.29,0.078
COc1ccc(C(=O)c2ccc(OC)c(OC)c2)cc1OC,0.19,nt,-5,i,-0.33,nt
CCOC(=O)Cn1nc(-c2ccccc2)c2ccccc2c1=O,4.1*,nt,0,i,-0.036,0.081
CCOc1cc(N2CCOCC2)c(OCC)cc1NC(=O)c1cc(-c2ccco2)nc2ccccc12,nt,-0.52,-2,?,-0.86,0.066*
Cc1sc2nc(C3CCCCC3)nc(SCC(=O)N3CC(=O)Nc4ccccc43)c2c1C,nt,nt,2,i,-0.46,nt
CCCOc1ccc(C(=O)NNC(=S)NC(C)=O)cc1,nt,3.6,-5,i,1.9,nt
COc1ccc(C(C[N+](=O)[O-])c2c(-c3ccccc3)cc3ccccn23)cc1OC (stereo unspecified),-3.7*,-0.49,0,i,-1.6,0.064*
O=C1CC(Sc2nnc(-c3ccccc3)o2)C(=O)N1c1ccccc1 (stereo unspecified),nt,0.2,2,i,-2.3,nt
